# Screening results: PubChem, several laboratories
# Cav32 inh – inhibitors of human Cav3.2 T-type calcium channel; B-score at 10 µM; AID 449739; hit rate 4% among 100,000; O95180; Cav3.2-expressing cells, Fluo-4 calcium fluorescence FDSS; hits give low values;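 active = single-dose well whose peak fluorescence ratio is a statistical outlier from its plate by either plate-standardised score or position-corrected B-score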
# Target sequence (O95180 whole entry, looked up): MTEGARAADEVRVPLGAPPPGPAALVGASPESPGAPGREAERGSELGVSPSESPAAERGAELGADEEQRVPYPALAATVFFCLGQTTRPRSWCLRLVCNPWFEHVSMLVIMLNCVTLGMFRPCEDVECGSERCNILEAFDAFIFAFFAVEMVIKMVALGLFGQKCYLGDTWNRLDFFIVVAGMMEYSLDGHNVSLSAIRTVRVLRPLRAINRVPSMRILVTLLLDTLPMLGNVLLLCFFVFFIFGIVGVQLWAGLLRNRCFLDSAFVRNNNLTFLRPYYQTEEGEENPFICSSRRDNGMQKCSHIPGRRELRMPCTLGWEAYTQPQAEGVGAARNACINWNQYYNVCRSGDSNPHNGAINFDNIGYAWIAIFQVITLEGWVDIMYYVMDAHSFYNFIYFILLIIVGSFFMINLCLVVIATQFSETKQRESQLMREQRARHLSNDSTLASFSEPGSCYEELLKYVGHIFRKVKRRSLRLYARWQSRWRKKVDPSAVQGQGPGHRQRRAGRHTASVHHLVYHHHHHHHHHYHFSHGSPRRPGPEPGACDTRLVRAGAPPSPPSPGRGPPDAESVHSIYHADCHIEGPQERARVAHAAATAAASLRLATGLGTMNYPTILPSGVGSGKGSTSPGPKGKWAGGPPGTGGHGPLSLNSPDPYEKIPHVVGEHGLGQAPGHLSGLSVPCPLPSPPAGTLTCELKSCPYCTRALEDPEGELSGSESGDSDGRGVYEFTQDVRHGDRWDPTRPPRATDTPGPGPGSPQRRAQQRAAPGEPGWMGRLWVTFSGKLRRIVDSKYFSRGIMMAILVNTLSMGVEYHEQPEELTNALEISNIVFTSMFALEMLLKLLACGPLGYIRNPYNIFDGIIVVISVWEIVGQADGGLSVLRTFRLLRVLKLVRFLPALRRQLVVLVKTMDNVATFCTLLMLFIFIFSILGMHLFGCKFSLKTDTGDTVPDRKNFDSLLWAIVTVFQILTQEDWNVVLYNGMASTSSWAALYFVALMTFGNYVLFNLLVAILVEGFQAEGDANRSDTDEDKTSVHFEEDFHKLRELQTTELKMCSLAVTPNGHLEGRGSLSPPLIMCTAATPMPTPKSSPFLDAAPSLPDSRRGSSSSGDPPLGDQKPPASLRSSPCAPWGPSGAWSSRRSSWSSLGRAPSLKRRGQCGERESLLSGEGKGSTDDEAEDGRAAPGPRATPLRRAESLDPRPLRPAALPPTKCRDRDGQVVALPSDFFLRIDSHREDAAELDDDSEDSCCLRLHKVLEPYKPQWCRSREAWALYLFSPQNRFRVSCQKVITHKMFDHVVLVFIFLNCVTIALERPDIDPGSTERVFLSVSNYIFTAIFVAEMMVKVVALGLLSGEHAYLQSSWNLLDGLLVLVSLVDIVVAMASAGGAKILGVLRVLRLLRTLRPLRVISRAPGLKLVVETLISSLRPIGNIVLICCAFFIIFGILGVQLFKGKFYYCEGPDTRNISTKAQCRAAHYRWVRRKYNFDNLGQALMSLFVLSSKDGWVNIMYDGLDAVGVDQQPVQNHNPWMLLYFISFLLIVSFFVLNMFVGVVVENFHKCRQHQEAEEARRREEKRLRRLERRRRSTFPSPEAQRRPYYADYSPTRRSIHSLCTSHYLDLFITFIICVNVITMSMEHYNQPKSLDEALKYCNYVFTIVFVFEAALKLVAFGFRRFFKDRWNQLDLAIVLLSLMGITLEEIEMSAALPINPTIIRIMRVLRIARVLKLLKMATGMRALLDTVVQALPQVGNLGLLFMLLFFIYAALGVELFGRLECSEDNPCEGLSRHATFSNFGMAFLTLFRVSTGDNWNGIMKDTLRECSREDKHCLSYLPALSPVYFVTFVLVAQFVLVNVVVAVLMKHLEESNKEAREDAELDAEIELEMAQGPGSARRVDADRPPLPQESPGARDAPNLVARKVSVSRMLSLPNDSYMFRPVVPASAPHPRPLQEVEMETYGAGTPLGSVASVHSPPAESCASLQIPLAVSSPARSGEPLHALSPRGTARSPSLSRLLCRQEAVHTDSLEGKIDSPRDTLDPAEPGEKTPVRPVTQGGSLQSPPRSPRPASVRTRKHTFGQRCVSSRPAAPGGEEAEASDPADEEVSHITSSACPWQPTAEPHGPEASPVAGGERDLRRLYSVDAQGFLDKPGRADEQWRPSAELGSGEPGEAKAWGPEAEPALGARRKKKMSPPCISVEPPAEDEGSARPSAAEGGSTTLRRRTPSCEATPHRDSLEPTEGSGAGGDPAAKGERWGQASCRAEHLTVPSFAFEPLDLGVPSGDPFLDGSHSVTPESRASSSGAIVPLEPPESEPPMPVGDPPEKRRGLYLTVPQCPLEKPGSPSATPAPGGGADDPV
# bCat KO growth – beta-catenin-lacking colon tumor cell growth suppression. HCT116 beta-catenin knockout viability, CellTiter-Glo, 60 h; hits give low values. viability, % at 10 µM. hit rate 1.5% among 140,000. AID 818;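 active = viability at or under a set limit, the compound median less 4 SD, cut at about 6% in these data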;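 note: 0% = Hyamine 1622 control at 20 µM and 100% = untreated cell control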
# HUVEC prolif 384 – human endothelial cell proliferation inhibition | hit rate 1.1% among 86,000 | viability, % at 10 µM (by protocol) | AID 648 | HUVEC proliferation, CellTiter-Glo luminescence, 72 h; hits give low values;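 active = viability at or below 30%; inactive = viability above 30%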;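 note: 100% = median luminescence of DMSO-only cell control wells on each plate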
# HCT116 PTEN-null – growth suppressors of cells with PTEN tumor suppressor deletion | HCT116 PTEN-null viability, CellTiter-Glo, 60 h; hits give low values | viability, % at 10 µM | hit rate 1.2% among 140,000;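 active = viability at or below a set limit, 4 SD under the median of all tested compounds, cut at about 3.7% in these data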;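 note: PTEN knockout HCT116 line with beta catenin targeted HCT116 as companion control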
# H69AR growth 86K – blocks growth of human H69AR lung tumor cells; H69AR lung tumor viability, ATP luminescence, 72 h; hits give low values; viability, % at 10 µM; hit rate 6% among 85,000;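 active = viability at or below 40%; inactive = viability above 40%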;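 note: multidrug resistant small cell line overexpressing MRP-1 efflux transporter; 100% = mean luminescence of untreated control wells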
# Lung fibro prol – blocks proliferation of human lung fibroblasts. hit rate 1.1% among 85,000. LL 47 human lung fibroblast viability, ATP luminescence; hits give low values. viability, % at 10 µM;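 active = viability at or below 50% in the single dose screen; inactive = viability above 50%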;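 note: compound exposure lasted 72 h before the ATP readout; 100% = median luminescence of untreated cell-only wells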
#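 test system = LL 47 human lung fibroblasts | amount = 1,150 fibroblasts seeded per well | medium = 15% FBS in IMEM | times = overnight cell rest, 72 h compound treatment at 37 °C | measured by = CellTiter-Glo luminescence measuring cellular ATP | read-out = viability percentage against median untreated-cell control | benchmarks = cell-only wells, no compound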
# * hit, by the source's call; nt = not tested or not shown. Shown are actives, neighbours in structure and some others; about 7.1% of the full set was active somewhere.
SMILES,Cav32 inh,bCat KO growth,HUVEC prolif 384,HCT116 PTEN-null,H69AR growth 86K,Lung fibro prol
CCC(C(=O)NCc1ccco1)N(C(=O)CNS(=O)(=O)c1ccc(C)cc1)c1ccccc1OC (centres undefined),-3.52*,67.9,95.1,71.7,95.6,98.0
CN(CCOc1ccc(-c2ccn(S(=O)(=O)c3cccc4ccccc34)n2)cc1)c1ccccn1,-1.47,85.4,nt,82.2,nt,nt
Cc1cc(C)nc(N(C#N)Cc2cccc3ccccc23)n1,-5.19*,96.4,96.1,93.3,74.3,88.4
C/C(=N\NC(=S)Nc1cc(S(=O)(=O)N2CCOCC2)ccc1Cl)c1ccccc1F,nt,59.4,nt,59.7,nt,nt
CCCn1c(SCC(=O)c2cc(C)c(C)cc2C)n[nH]c1=O,-0.551,107.8,109.4,88.6,94.9,110.2
Cc1cccc(C)c1NC(=O)C(=O)NCCOc1ccc(Cl)cc1,-3.61*,89.7,nt,101.3,nt,nt
COc1cc2nc(NCCN3CCOCC3)n3nc(-c4ccccc4)nc3c2cc1OC,nt,nt,82.9,nt,65.5,106.5
CCOCC(O)CNc1ccccc1 (centres undefined),nt,98.8,nt,97.5,nt,nt
Cc1ccc(Cl)c(OC(=O)c2nn(C(C)C)c(=O)c3ccccc23)c1,nt,97.2,nt,89.3,nt,nt
Cc1nn(CCC#N)c2nc(-c3ccccc3)cc(C(F)(F)F)c12,-1.56,97.9,94.3,86.3,69.8,97.4
C=CCc1ccccc1OCC(=O)N/N=C/c1ccc(OC(C)=O)cc1OC(C)=O,nt,13.8,nt,12.2,nt,nt
O=C(CC(SCc1ccco1)c1ccc(O)cc1)c1cccs1 (centres undefined),-4.48*,11.1,73.7,20.3,13.0*,86.1
CCOc1ccc(-c2nnn(CC(=O)Nc3cc(OC)cc(OC)c3)n2)cc1OCC,-0.0938,54.3,54.5,62.9,10.5*,94.8
Cc1ccc(CNC(=O)/C=C/c2ccccc2Cl)cc1,0.0861,92.5,nt,89.5,nt,nt
Cc1ccccc1N=C(NOCc1ccc(Cl)cc1Cl)c1nonc1N,-2.43,68.5,85.5,65.2,9.2*,78.5
Cc1cc(C)n(-c2nc(NCCCO)c3c4c(sc3n2)CCCC4)n1,-0.162,12.2,17.1*,12.8,4.9*,78.8
O=C(c1cccc(Cl)c1)c1nn(-c2ccccc2)c(=O)cc1C(F)(F)F,-3.1,2.5*,nt,1.1*,nt,nt
CCCCC(=O)Nc1ccc(Cl)cn1,-0.397,97.2,109.0,91.7,106.1,103.2
Cc1cc2c(cc1C)CSC(c1c(O)ccc3ccccc13)SC2,-0.631,4.6*,1.7*,5.8,1.6*,67.3
O=C(CCNC(=O)OCc1ccccc1)NC1CCCCCC1,nt,98.8,nt,101.3,nt,nt
CC(=O)N1CCc2c(sc(NC(=O)C3CC3)c2-c2nc3ccccc3s2)C1,nt,6.0*,70.0,19.8,49.6,88.3
CC(=O)N1CCc2ccc(S(=O)(=O)N3CCN(C)CC3)cc21,nt,104.6,nt,96.8,nt,nt
O=C(CSc1nnc2c3ccccc3c3ccccc3c2n1)Nc1ccccc1F,nt,2.2*,nt,1.9*,nt,nt
NS(=O)(=O)c1ccc(NC(=O)Cn2ncc3c2-c2ccccc2OC3)cc1,0.0175,86.2,nt,97.6,nt,nt
CC[C@H](C)[C@@H]1NC(=O)c2cc([N+](=O)[O-])cc(I)c2SC[C@@H](C(N)=O)NC(=O)[C@H](CCCCN)NC1=O,-0.00462,97.2,nt,92.7,nt,nt
SMILES,Cav32 inh,bCat KO growth,HUVEC prolif 384,HCT116 PTEN-null,H69AR growth 86K,Lung fibro prol
O=C1CCCC2=C1C(c1ccccc1O)C1=C(CCCC1=O)O2,0.553,103.2,94.5,104.9,73.0,93.0
O=C(OCc1c(Cl)cccc1Cl)c1ccncc1,nt,91.0,nt,92.6,nt,nt
COc1cccc2sc(Nc3nc(-c4ccccn4)cs3)nc12,-0.901,4.3*,nt,2.6*,nt,nt
O=S(=O)(c1ccc2c(c1)nc(COc1ccc(Cl)cc1)n2CC1CCCO1)N1CCOCC1 (centres undefined),-1.72,18.4,67.2,20.4,5.8*,5.7*
COc1cc(/C=C2/C(=O)c3cccc([N+](=O)[O-])c3C2=O)c(Br)cc1O,nt,7.0,nt,9.9,nt,nt
CCCSc1nc(N)nc(-c2cccs2)c1C#N,nt,101.6,nt,99.8,nt,nt
COc1cccc(OCc2nc3ncc(Br)cc3[nH]2)c1,-1.4,10.8,48.1,17.7,24.9*,47.3*
O=C(O)c1cc(-c2cccc(Cl)c2)nc2nc(N3CCCCC3)sc12,nt,89.5,nt,96.7,nt,nt
Nc1ccc(C(=O)N/N=C/c2ccccc2)cc1,-5.08*,88.1,nt,84.8,nt,nt
CCOC(=O)c1c(C)[nH]c(C(=O)OC)c1CCC(=O)OC,1.22,99.5,97.9,96.3,89.0,99.5
N#CCCn1nc(-c2ccccc2)cc1-n1c(C(F)(F)F)nc2ccccc21,-3.41*,78.0,81.2,69.1,92.4,89.5
CCCC(c1nnnn1CC1CCCO1)N1CCN(c2cc(Cl)ccc2C)CC1 (centres undefined),nt,23.8,65.9,44.5,75.4,91.8
CCOC(=O)Cc1csc(NC(=O)COc2ccccc2)n1,-1.74,100.8,105.0,94.3,90.9,104.9
COc1cc(/C=N/Nc2nnc3c(n2)[nH]c2ccccc23)ccc1O,nt,94.2,nt,103.8,nt,nt
C=CCn1c(O)c(N=NC(=S)Nc2ccc(OC)cc2)c2ccccc21,nt,18.4,50.4,10.9,35.0*,53.6
O=C(CN1CCN(c2ncc(C(F)(F)F)cc2Cl)CC1)NCCNc1ncc(C(F)(F)F)cc1Cl,0.252,79.4,76.1,73.7,3.8*,101.7
COc1ccc2c(c1)nc1n2CN(CC2CCCO2)CN1Cc1ccccc1 (centres undefined),nt,nt,68.2,nt,24.7*,86.5
O=C(c1c(Cl)nc2sccn12)N1CCN(c2cccc(Cl)c2)CC1,-2.01,13.6,54.2,14.5,19.3*,59.5
CCC(O)CNC(=O)NC(=C(Cl)Cl)c1ccc(C)c(F)c1 (centres undefined),nt,16.7,nt,10.8,nt,nt
C[n+]1cnc(-c2ccccc2)cc1-c1ccccc1,nt,92.5,nt,96.9,nt,nt
Cc1onc(-c2c(Cl)cccc2Cl)c1C(=O)N/N=C(\N)COc1ccc(Cl)cc1,-4.97*,5.9*,nt,9.1,nt,nt
Cc1oc(-c2ccccc2F)nc1CSCC(=O)NCc1ccc2c(c1)OCO2,-3.01,94.7,102.2,104.4,87.1,98.3
CCCn1c(C(C)NC(=O)c2ccccc2)nc2ccccc21 (centres undefined),-0.451,90.8,nt,88.8,nt,nt
COCc1cc(CN2CCN(C)CC2)c(O)c2ncccc12,1.36,69.4,90.1,80.7,25.3*,86.7
Cc1ccc(C2CC(c3ccccc3OC(F)F)Nc3ncnn32)cc1 (centres undefined),-0.0962,87.9,nt,93.6,nt,nt
SMILES,Cav32 inh,bCat KO growth,HUVEC prolif 384,HCT116 PTEN-null,H69AR growth 86K,Lung fibro prol
COc1cc(CNC2CCCC2)cc(Cl)c1OCc1ccccc1F,-1.41,1.1*,nt,1.1*,nt,nt
C/C(=N/OC(=O)c1c(F)cccc1F)c1nccs1,-4.65*,99.6,nt,92.9,nt,nt
Cc1nc(NC(=O)c2ccccc2)sc1-c1csc(NCc2ccccc2)n1,-0.647,72.5,77.4,66.3,54.5,92.3
CCc1nnc(NC(=O)C2Cc3ccccc3CN2S(=O)(=O)c2c(C)c(C)cc(C)c2C)s1 (centres undefined),-3.52,94.3,nt,85.2,nt,nt
COc1ccc(NC(=O)Cc2c(SC)c3ccccc3n2Cc2ccccc2)cc1,nt,43.8,nt,43.9,nt,nt
CC(=O)c1ccc(OCc2ccc(Oc3c(Cl)cccc3[N+](=O)[O-])cc2)cc1,nt,84.1,nt,87.1,nt,nt
C=CCN(CC=C)C(=S)NC(=O)c1ccc(C)c(Br)c1,nt,25.0,nt,21.3,nt,nt
CCOC(=O)C(C(=O)OCC)c1cc(Br)c2noc3c2c1C(=O)c1ccccc1-3,-5.49*,1.3*,nt,1.1*,nt,nt
